Assay outcomes: PubChem, several laboratories
In the library only some 2.6% were active in any assay of this set; here they are far more common.
HSF1 inh = HSF1 inhibition; NIH3T3-HGL HSE-luciferase, MG132-induced, luminescence 8 h; hits give low values; activity change, negative = inhibition, % at 7.5 µM (by protocol); 0.77% of 300,000 active;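 active means more than half of replicate wells show activity change below -50%, luminescence cut by over half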;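 further: luciferase reports HSF-1 transcriptional activity via heat shock element; 0% = median of DMSO wells and -100% = zero luminescence signal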
Hsp70 activator = transcriptional activators of Hsp70; HeLa Hsp70 promoter luciferase reporter, luminescence; scaled: vehicle 0, proteasome-inhibitor control 100%; activation, % at 10 µM; 0.04% of 200,000 active; AID 1203;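 active means activation above the mean across all tested compounds plus 3 SD, cutoff set per campaign, cut at about 5.5% in these data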;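 further: 100% = MG132 at 30 µM as the positive control and 0% = DMSO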
Rad51 HR inh = blocks human Rad51 in homologous recombination; Q06609; hRad51 DNA strand exchange, fluorescence dequenching; inhibition, % at 10 µM; 0.085% of 200,000 active; AID 1385;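 active means inhibition above 40% at the single screening dose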;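 further: 0% = DMSO control wells and 100% = blanks with heterologous ssDNA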
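Assay system: Human Rad51 nucleoprotein filaments preassembled on unlabelled ssDNA | Reagent: Donor/quencher-labelled 47-bp dsDNA substrate | Doses: One concentration, 10 µM final | Times: 37 °C 15-min filament assembly, 30-min compound preincubation, 15-min exchange | Technique: Fluorescein emission 520 nm, excitation 485 nm | Benchmarks: Plate control and blank wells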
HSV augment = HSV replication enhancement; HSV replication augmentation in cells, fold increase; maximum fold increase; AID 1956; 0.005% of 220,000 active; in the data active means maximum fold increase above about 1.5; tested in PC3 cells
HSF1 activator = increases HSF-1 driven luciferase reporter signal; NIH3T3-HGL HSF-1 luciferase reporter, MG132, 8 h; 100% = twice DMSO control signal; activation, % at 9 µM; 1.7% of 300,000 active;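 active means mean replicate activation of at least 50% with a set share of replicates each reaching 50%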;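 further: 0% = median of the neutral control wells and 100% = twice that signal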
Mdm2 ligase inh = Mdm2 E3 ligase (human) inhibition; Q00987; 0.11% of 210,000 active; signal enhancement, % at 5 µM; cell-based MDM2 ubiquitination luciferase reporter, 2 h; 0 = plate control, 100 = twice control, blank-subtracted; AID 1230;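 active means signal enhancement of 30% or more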;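 further: luminescence tracks abundance of the self-degrading MDM2-luciferase fusion protein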
Target sequence (Q00987 whole entry, looked up, the tested form may be a part): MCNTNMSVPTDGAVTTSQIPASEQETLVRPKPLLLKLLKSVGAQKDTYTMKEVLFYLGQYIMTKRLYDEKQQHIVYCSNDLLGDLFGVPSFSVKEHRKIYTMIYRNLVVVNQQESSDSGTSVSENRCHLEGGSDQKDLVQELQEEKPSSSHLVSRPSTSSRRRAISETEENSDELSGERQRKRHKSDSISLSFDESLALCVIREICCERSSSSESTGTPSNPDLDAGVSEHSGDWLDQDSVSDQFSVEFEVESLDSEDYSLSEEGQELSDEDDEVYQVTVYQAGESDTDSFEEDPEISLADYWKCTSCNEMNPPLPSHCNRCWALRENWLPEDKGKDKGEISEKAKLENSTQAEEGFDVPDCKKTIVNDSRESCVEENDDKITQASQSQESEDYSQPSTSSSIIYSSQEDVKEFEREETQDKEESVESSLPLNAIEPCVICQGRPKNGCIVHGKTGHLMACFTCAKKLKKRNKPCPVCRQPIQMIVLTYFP
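Material: Stable MDM2–luciferase fusion reporter cells | Amount: 2000 cells seeded into each well | Dosing: One concentration, 5 µM, with 0.2% DMSO | Incubation: 4 h cell settling then 2 h compound exposure, 37 °C | Measured by: Luciferase luminescence | Read-out basis: % enhancement relative to plate controls after blank subtraction | Benchmarks: Control and blank well means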
Starred values were filed as active, the others as inactive; i = inactive; x = no result shown; ! = not active in a repeat.

SMILES	HSF1 inh	Hsp70 activator	Rad51 HR inh	HSV augment	HSF1 activator	Mdm2 ligase inh
Cc1cccc(C(C)C)c1NC(=O)c1ccc(COc2ccc3c(C)cc(=O)oc3c2)cc1	17	0	20	i	66*	-8
O=C(Nc1cccc(S(=O)(=O)N2CCOCC2)c1)c1ccccn1	-70*	x	-5	i	-77	x
Cc1noc(/C=C/c2ccco2)c1S(=O)(=O)N1CCC(C(=O)NCc2ccco2)CC1	-72*	0	-5	i	-78	-8
CCC(c1nnnn1Cc1ccccc1)N(Cc1ccco1)Cc1cc2cc(OC)ccc2[nH]c1=O (stereo not drawn)	14	0	1	i	16	1
O=C(c1ccco1)N1N=C(c2ccc(Cl)cc2)CC1c1ccco1 (stereo not drawn)	4	x	x	x	3	x
O=S(=O)(Nc1ccccc1Cl)c1ccc(-c2ccccn2)s1	2	x	x	x	0	x
Cc1cc(/C=C2/NC(=O)NC2=O)c(C)n1C	-6	0	-6	i	-3	-1
O=c1o[nH]c(-c2ccccc2)c1-c1ccccc1	-60*	x	x	x	-67	x
Cc1c(C(=O)N(C)Cc2cccc(F)c2)oc2c(Cl)cccc12	3	x	x	x	-4	x
CCCC(c1nnnn1CC(=O)OCC)N(Cc1cc2c(C)cc(C)cc2[nH]c1=O)C1CCCC1 (stereo not drawn)	66	0	-1	i	92*	-3
CSc1ccc(/C=N/NC(=O)c2sccc2C)cc1	41	0	0	i	62*	-41
CC(=O)c1ccccc1OCCCCN1CCCCC1	-5	x	x	x	-14	x
Cc1ccc(S(=O)(=O)N(CC(=O)NCCSc2ccccn2)c2ccccc2F)cc1	2	x	x	x	45	x
Fc1ccc(CNCc2ccccc2Cl)cc1	-53*	0	3	i	-61	-16
C=CCNC(=O)c1ccc(CSc2nc3ccccc3s2)cc1	11	x	x	x	20	x
CCOC(=O)CC1(C)NC(C(=O)O)C(C)(C)S1 (stereo not drawn)	-6	x	x	x	-6	x
O=C(N=C1SC2CS(=O)(=O)CC2N1Cc1ccc(F)cc1)C1CCCO1 (stereo not drawn)	4	x	x	x	35	x
CC(C)(C)[C@H]1C=C(C(=O)NCc2nc3ccccc3[nH]2)O[C@@H](OCc2ccc(CO)cc2)C1	-28	x	-1	i	-48	17
COc1cccc(NC(=O)C2CC2)c1	-4	x	x	x	-8	x
O=C(CNCCc1ccc(F)cc1)Nc1cc(F)ccc1F	-60*	x	x	x	-69	x
O=C(Nc1cccc(NC(=O)c2ccccc2Cl)c1)c1ccc([N+](=O)[O-])o1	55	x	x	x	97*	x
Cc1onc(-c2ccccc2)c1C(=O)N=C(N)c1ccc(C(F)(F)F)cc1	40	x	-10	i	82*	-19
Cc1ccc(C2=N/C(=C\N3CCCCC3)C(=O)O2)cc1	21	0	-1	i	63*	-13
CCSc1nc2c(cnn2-c2ccccc2)c(=O)n1N	17	x	20	i	36	-24
O=C(CCl)N1N=C(c2cccs2)CC1c1ccco1 (stereo not drawn)	-94*	0	3	i	-95	2
SMILES	HSF1 inh	Hsp70 activator	Rad51 HR inh	HSV augment	HSF1 activator	Mdm2 ligase inh
O=C(c1ccco1)N1N=C(c2cccs2)CC1c1ccco1 (stereo not drawn)	29	0	-18	i	64*	-3
COc1cccc2cc(-c3ccccc3)c(=O)oc12	27	0	3	i	62*	-9
Cc1ccc(C)c(OCc2nnc(N)s2)c1	2	0	8	i	6	-22
CC(=O)N1CCc2cc(S(=O)(=O)CCC(=O)N(C)c3cc(C)ccc3C)ccc21	-1	x	x	x	0	x
CCOC(=O)C1(Cc2ccc(OC)cc2)CCN(C(=O)c2cc3ccccc3[nH]2)CC1	56	0	8	i	77*	2
O=C(Nc1ccncc1)Nc1ccc(Cl)cc1	3	x	x	x	15	x
COc1cccc(NC2SC(=O)N(c3ccccc3)C2=O)c1 (stereo not drawn)	35	0	0	i	59*	-26
O=C(CSC1=NNC(c2ccccn2)S1)Nc1cccc(Cl)c1 (stereo not drawn)	-27	x	18	i	-37	18
COc1ccc(C2Nc3ccccc3C(=O)N2Cc2ccco2)cc1COc1ccc(F)cc1 (stereo not drawn)	67	0	1	i	103*	x
CCOC(=O)CSc1nc2c(sc3ccc([N+](=O)[O-])cc32)c(=O)n1Cc1ccco1	162	0	2	i	254*	-6
O=C(CSc1nnc2c(n1)[nH]c1ccccc12)Nc1ccc(S(=O)(=O)Nc2ncccn2)cc1	-5	0	-12	i	13	-15
Cc1ccc2[nH]cc(CCNC(=O)c3ccco3)c2c1	-68*	x	x	x	-76	x
CC1CCN(CCCNC(=O)COc2cc(=O)n(C)c3ccccc23)CC1	21	0	8	i	57*	3
O=S1(=O)C=C(Sc2nc3ccccc3s2)c2ccccc21	-87*	3	7	i	-87	52*
Oc1ccc(-c2cn3c(n2)SCC3)cc1	-4	0	0	i	-2	-12
C=CCn1c(SCC(=O)NCC2CCCO2)nnc1-c1ccccc1 (stereo not drawn)	-16	0	19	i	-6	-15
COc1ccc(-c2nn(-c3ccccc3)cc2/C=C(\CC(=O)O)c2nc3ccccc3s2)cc1OC	-70*	0	-10	i	-78	-3
CCOc1ccc(OCCSc2nnnn2-c2ccccc2)cc1	5	0	2	i	1	-14
COc1cc(NC(=O)c2cccs2)c(C(=O)OCC(=O)c2cc(C)n(-c3ccccc3)c2C)cc1OC	-4	0	6	i	-6	-62
CC1=C(/C=C/C(C)=C/C=C/C(C)=C\C(=O)O)C(C)(C)CCC1	2	x	2	i	-19	x
COC(=O)c1ccccc1S(=O)(=O)NNC(=O)Nc1ccccc1	2	x	x	x	-1	x
Cc1nc2c(Br)cc(Br)cc2cc1O	5	0	3	i	11	-11
O=C(N/N=C/c1cn(-c2cccs2)nc1-c1ccccc1)c1ccccc1Cl	22	0	5	i	59*	1
Cc1cc(C)cc(N=c2c([N+](=O)[O-])nn(-c3ccc4c(c3)OCCO4)n2O)c1	-6	0	6	i	-25	-17
Cc1ccccc1NC(=S)C1=C(O)c2sccc2N(C)S1(=O)=O	25	0	5	i	58*	-18
CC(C)c1ccc(N(C(=O)c2csnn2)C(C(=O)NC2CCCC2)c2ccncc2)cc1 (stereo not drawn)	21	x	x	x	53*	x
O=C(c1ccc(F)cc1)C1CCN(C(=S)Nc2ccc(F)cc2)CC1	-1	x	x	x	-2	x
CCC(CC)c1nnc(NC(=O)c2ccc3ccccc3n2)s1	14	0	1	i	53*	-2
